This is a sample that favours compounds with a hit; in the whole collection about 1.4% have one here.
Tn7 DDE FP: inhibitors of Tn7 peptide binding to fibrin DD(E), primary screen, biochemical, fluorescence polarization, human fibrin, Tn7 probe; Fibrinogen beta chain (Homo sapiens), P02675; AID 720508, 2013; 0.13% of 370,000 active; FP displacement of FITC-Tn7 peptide from fibrin DD(E); 0% = median of compound wells per plate; inhibition, % at 8.3 µM;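 active means inhibition above the mean of compounds falling within the control limits plus 3 SD of them, cut at about 14% in these data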;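 further: 0% = plate median of compound wells and 100% = 10 µM Aha-Tn7 peptide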
Target sequence (P02675 whole entry, looked up): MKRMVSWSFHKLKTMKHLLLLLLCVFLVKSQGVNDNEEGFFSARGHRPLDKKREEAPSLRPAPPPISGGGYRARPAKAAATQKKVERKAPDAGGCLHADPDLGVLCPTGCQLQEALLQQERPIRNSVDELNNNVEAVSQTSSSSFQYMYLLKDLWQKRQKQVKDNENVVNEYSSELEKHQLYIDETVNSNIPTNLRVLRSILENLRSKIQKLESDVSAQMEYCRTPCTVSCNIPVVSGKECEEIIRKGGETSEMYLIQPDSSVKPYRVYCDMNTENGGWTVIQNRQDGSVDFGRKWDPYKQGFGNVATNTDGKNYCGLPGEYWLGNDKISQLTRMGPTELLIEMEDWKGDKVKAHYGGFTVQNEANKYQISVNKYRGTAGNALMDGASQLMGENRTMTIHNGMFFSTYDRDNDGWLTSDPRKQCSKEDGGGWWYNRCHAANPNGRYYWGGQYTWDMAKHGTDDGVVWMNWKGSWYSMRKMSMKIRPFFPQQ
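Assay system: Human clot-derived fibrin DD(E) complex | Buffer or medium: Tris/NaCl/CaCl2 buffer, pH 7.8 | Repeats: One replicate per compound | Benchmarks: Aha-Tn7 high control | Measure: % inhibition scaled between sample-field median and high-control FP | Schedule: 10 min plus 3 h, room temperature | Signal: Fluorescence polarization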
DDE Tn6 FP inh: inhibitors of Tn6 peptide binding to fibrin DD(E), primary screen, biochemical, fluorescence polarization, human fibrin, Tn6 probe; inhibition, % at 8.3 µM; Fibrin DD(E) TRITC-Tn6 fluorescence polarization displacement; Fibrinogen beta chain (Homo sapiens), P02675; 0.21% of 370,000 active; AID 720509, 2013;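 active means inhibition above a per-campaign cutoff: mean of compounds within control limits plus 3 SD, cut at about 15% in these data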;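 further: 0% = median of all compound wells on the plate and 100% = blocking peptide control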
Cardio protect: cardioprotection against H2O2-induced cell death, primary screen, uHTS, H9c2 cells, ATPLite luminescence; H9c2 cardiomyocytes, H2O2 injury protection, 2 h; protection from H2O2 cell death, % at 20 µM; 0.63% of 360,000 active;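 active means compounds giving at least 50% protection of heart cells from peroxide-induced death in the single-dose screen, raw or plate-pattern-corrected value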;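 further: 0% = DMSO wells with peroxide and 100% = DMSO wells without peroxide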
DAGLB inh: DAGLB lipase inhibitors, primary screen, biochemical, fluorescence, HTS; inhibition, % at 5.17 µM; 0.059% of 340,000 active; HEK293T DAGLB membrane lysate, EnzChek fluorogenic substrate; Diacylglycerol lipase-beta (Homo sapiens), Q8NCG7; in the data active means inhibition above about 34%;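 further: 0% = enzyme with vehicle and 100% = wells lacking enzyme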
MT1-MMP act inh: blockers of MT1-MMP proenzyme processing, primary screen, HT1080 RFP-PRO-GFP cells, GFP/RFP fluorescence; GFP/RFP ratio fluorescence, overnight; percent of plate control window, DMSO zero; Matrix metalloproteinase-14 (Homo sapiens), P50281; GFP/RFP ratio change, % at 20 µM; 0.061% of 360,000 active;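 active means GFP/RFP ratio change of at least 30% with cell ATP level not reduced by more than half and red fluorescence within 50% of control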
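Assay system: HT1080 RFP-PRO-GFP cells. Benchmarks: DMSO vehicle wells and RFP-L50D-GFP reporter cell wells. Times: overnight cell settling, then overnight compound exposure, 37 °C, 5% CO2. Compound: 20 µM single dose, 1% DMSO. Read-out basis: GFP/RFP fluorescence ratio.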
H9c2 TAG inh: inhibitors of triacylglycerol accumulation, primary screen, cell-based, uHTS, fluorescence, H9c2 | inhibition, % at 12.5 µM | 0.66% of 230,000 active | H9c2 cells, Nile Red lipid (TAG) fluorescence; cells loaded with 200 µM oleic acid | AID 651582, 2012;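 active means pattern-corrected inhibition of lipid staining of at least 50% with the nuclear-stain viability signal not falling by more than 50%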;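 further: 0% = DMSO wells and 100% = triacsin C control wells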
Tn6 DDE ctr: counter-screen hit for Tn6 peptide-fibrin DD(E) binding disruption; shares compounds with DDE Tn6 FP inh; TRITC-Tn6 fluorescence polarization displacement; 0% = median of compound wells, not DMSO; inhibition, % at 8.3 µM; 2% of 680 active; AID 720621;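 active means inhibition above the mean of test compounds lying between the control limits plus 3 SD of those, cut at about 14% in these data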;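 further: 0% = median of compound wells and 100% = wells with Aha-Tn7 blocking peptide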
DDE Tn6 confirm: inhibitors of Tn6 peptide binding to fibrin DD(E), confirmation, biochemical, fluorescence polarization, human fibrin, Tn6 probe | FP displacement of TRITC-Tn6 peptide from DD(E); 0% = per-plate median of test wells | AID 720631, 2013 | 10% of 680 active | shares compounds with DDE Tn6 FP inh | inhibition, % at 8.3 µM;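 active means inhibition above the mean of compounds lying within the control limits plus 3 SD, cut at about 16% in these data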;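 further: 100% = high control wells holding a competing inhibitor peptide at 10 µM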
* = called active by the depositor; / = no result shown.

SMILES	Tn7 DDE FP	DDE Tn6 FP inh	Cardio protect	DAGLB inh	MT1-MMP act inh	H9c2 TAG inh	Tn6 DDE ctr	DDE Tn6 confirm
Cc1cc(C(=O)COc2cccc3cccnc23)c(C)n1C	5	30*	-1	-21	-190	-10	10	6
COc1ccc(C2NC(C(=O)O)Cc3c2[nH]c2ccccc32)cc1OC (centres undefined)	7	1	3	3	-13	-14	/	/
CCCCN1CC[C@@H](C)Oc2cc(Br)ccc2S1(=O)=O	12	4	/	/	/	/	/	/
COc1cc(-c2nnc3sc(-c4ccco4)nn23)cc(OC)c1OC	5	5	12	-2	2	/	/	/
COc1ccc(-c2sc3cc(OC)c(OC)cc3c2C#CCCO)cc1	2	-3	4	-2	1	2	/	/
Cc1ccc(Cn2c(=O)n(Cc3ccc(C(=O)NCC4COC4)cc3)c(=O)c3ccccc32)cc1	-2	2	/	/	/	/	/	/
CCOC(=O)N(C)[C@H]1C[C@H]2c3[nH]c4cccc(-c5cccc(F)c5)c4c3CCN2C(=O)[C@H]1[C@H](C)O	-9	-6	/	/	/	/	/	/
CC(C)CN1C(=O)C[C@]2(C(=O)N(C)c3ccc(NC(=O)C(C)(C)C)cc32)C1c1ccccc1 (some centres undefined)	-4	-8	/	/	/	/	/	/
CCCC(=O)Nc1cc(OC)c(NC(=S)Nc2cccc(C)c2)cc1OC	-3	26*	7	3	0	10	-3	-18
Cc1ccc(-c2nc(C3CCCN(S(=O)(=O)c4ccc(C)c(C)c4)C3)no2)cc1 (centres undefined)	2	1	/	/	/	/	/	/
CCN(Cc1cn(Cc2ccccc2)nn1)S(=O)(=O)c1ccccc1Br	-7	-3	/	/	/	/	/	/
O=C(NC1CCCCC1)N1CCN(S(=O)(=O)c2ccc(F)cc2)CC1	-3	5	-2	0	5	-9	/	/
Brc1ccc(/C=N/Nc2nc3ccccc3o2)cc1	-3	6	-8	1	4	/	/	/
COC(=O)C1=C(C)N(Cc2ccc(Cl)cc2)C(=S)NC1c1cccc(OC)c1 (centres undefined)	1	3	/	/	/	/	/	/
CC(Oc1ccc2c(c1)c1ccnc3c4ccccc4c(=O)n2c13)C(=O)NCCN1CCOCC1 (centres undefined)	-1	36*	40	-1	/	/	4	8
COc1ccc(NC(=O)N(C)C[C@@H]2OCc3ccccc3-c3c(n(C)c4ccccc34)C(=O)N([C@H](C)CO)C[C@H]2C)c(OC)c1	-6	17*	1	4	-4	1	-4	-5
COC(=O)c1cc(-c2cccc(C(F)(F)F)c2)c(=O)n2c1CCC2	3	1	/	/	/	/	/	/
CCOc1ccc(Nc2ccc(N)c(S(=O)(=O)O)c2)cc1	10	22*	-5	16	9	1	-6	-11
CCC(C(=O)Nc1ccccc1N1CCCC1)c1cccc(C)c1 (centres undefined)	3	-8	/	/	/	/	/	/
CN(CCc1ccccc1)C1CCCN(C(=O)Cn2cccn2)C1 (centres undefined)	7	17*	3	0	-4	/	-6	-10
Cc1ccc(S(=O)(=O)N2CCN(C(=O)COC(=O)C3CCC3)CC2)cc1	3	18*	-4	-2	4	3	11	4
O=C(Cc1ccccc1)NC(NNc1ccccc1)(C(F)(F)F)C(F)(F)F	-3	15*	-12	-4	-8	-2	14*	7
O=C(O)CC/C(=C\c1ccc(N2CCCC2)c([N+](=O)[O-])c1)c1nc2ccccc2s1	-5	3	2	26	3	9	/	/
CCCCC1=CC2=CC(=O)C(C)(OC(=O)CC)C(=O)C2=CO1 (centres undefined)	-3	18*	6	4	-1	5	6	0
CCOC(=O)C(CNc1ccc(O)cc1)NC(=O)c1ccccc1 (centres undefined)	1	66*	/	/	/	/	8	10
SMILES	Tn7 DDE FP	DDE Tn6 FP inh	Cardio protect	DAGLB inh	MT1-MMP act inh	H9c2 TAG inh	Tn6 DDE ctr	DDE Tn6 confirm
Cc1ccc(Cn2ccsc2=NC(=O)COC(=O)c2ccc(NC(=O)CC#N)cc2)cc1	-4	16*	-16	-4	-9	-73	-2	-16
O=C(N/N=C/c1cn(-c2ccccc2)nc1-c1cc2ccccc2o1)c1ccccc1Br	-3	-9	16	1	0	/	/	/
C#CCC1c2ccccc2CCN1CC=C (centres undefined)	-8	-4	/	/	/	/	/	/
Cc1cc(Sc2nc(NC(C)(C)C)nc(N3CCOCC3)n2)nc(Cl)n1	0	17*	2	-2	-3	/	5	-1
Cc1cc(C)n(-c2nc3ccccc3c(=O)n2OCC(=O)N(C)C)n1	4	-6	-3	1	3	-16	/	/
CN(Cc1ccccc1)C(=O)OCc1cn(Cc2ccc(F)cc2F)nn1	2	17*	/	/	/	/	6	5
CCCS(=O)(=O)N1CCN(C(=O)c2ccc(-c3ccccc3)cc2)CC1	11	15*	-4	2	1	8	-4	-7
O=C(Nc1cccc(-c2nc3ccccc3[nH]2)c1)c1cccc(NC(=O)c2ccco2)c1	9	86*	-16	-2	-1	/	6	30*
CC(=O)Oc1cccc2c1C(=O)c1c(OC(C)=O)cc(C(=O)O)cc1C2=O	8	16*	-9	2	1	-6	5	2
CN(C)CCCC1Sc2ccccc2Sc2ccccc21 (centres undefined)	-7	-1	3	2	-1	23	/	/
CCCCN(C(=O)COC(=O)C1(c2ccccc2)CC1)c1c(N)n(CCC)c(=O)[nH]c1=O	2	-4	4	-2	2	3	/	/
CCOc1ccc2noc3c2c1C(=O)c1ccccc1-3	-9	41*	27	-156	-79	/	53*	10

High-throughput results deposited in PubChem by several laboratories.
